Experimental data reported in ChEMBL document CHEMBL3414543, “Novel series of benzoquinones with high potency against 5-lipoxygenase in human polymorphonuclear leukocytes” (Eur J Med Chem, 2015).

Experiments:
[1] = molecular target: T1, Polyunsaturated fatty acid 5-lipoxygenase (Homo sapiens, UniProt P09917); test: Inhibition of 5-LOX in A23187-stimulated human blood PMNL assessed as reduction in lipoxygenase products formation in presence of arachidonic acid pre-incubated for 15 mins followed by stimulation with A23187 for 10 mins by RP-HPLC based cell based assay
T1 sequence (P09917 whole entry): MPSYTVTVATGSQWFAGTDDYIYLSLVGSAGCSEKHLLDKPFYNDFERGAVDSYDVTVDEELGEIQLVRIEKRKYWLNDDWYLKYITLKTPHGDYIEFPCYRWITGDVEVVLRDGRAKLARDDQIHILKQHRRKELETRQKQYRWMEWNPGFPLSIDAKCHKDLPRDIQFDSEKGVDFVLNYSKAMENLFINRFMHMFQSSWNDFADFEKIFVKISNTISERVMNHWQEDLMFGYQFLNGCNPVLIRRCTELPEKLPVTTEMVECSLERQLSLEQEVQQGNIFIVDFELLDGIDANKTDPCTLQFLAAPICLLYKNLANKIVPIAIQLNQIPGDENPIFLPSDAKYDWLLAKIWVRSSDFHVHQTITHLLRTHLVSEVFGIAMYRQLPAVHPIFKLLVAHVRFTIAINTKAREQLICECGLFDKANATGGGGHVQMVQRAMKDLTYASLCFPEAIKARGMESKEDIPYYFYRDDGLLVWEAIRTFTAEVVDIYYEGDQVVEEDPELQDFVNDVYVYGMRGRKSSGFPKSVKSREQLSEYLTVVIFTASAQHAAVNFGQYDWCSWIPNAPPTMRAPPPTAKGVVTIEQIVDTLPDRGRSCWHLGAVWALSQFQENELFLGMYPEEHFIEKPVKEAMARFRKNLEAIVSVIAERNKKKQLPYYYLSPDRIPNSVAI
Outline: (§1)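 Human PMNL (5 × 10⁶ in 1 ml PBS pH 7.4, 1 mg/ml glucose, 1 mM CaCl₂), preincubated 15 min at 37 °C with compound or 0.1% DMSO, then stimulated 10 min at 37 °C with A23187, with or without AA. 5-LO products measured. Values are mean ± S.E. of 3–4 independent experiments. IC₅₀ read graphically from 4–5 concentrations.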

[2] = molecular target: T2, Polyunsaturated fatty acid lipoxygenase ALOX15 (Homo sapiens) (UniProt P16050); test: Inhibition of 15-LOX-1 in human blood PMNL assessed as remaining activity by measuring 15-HETE synthesis at 10 uM
T2 sequence (whole entry): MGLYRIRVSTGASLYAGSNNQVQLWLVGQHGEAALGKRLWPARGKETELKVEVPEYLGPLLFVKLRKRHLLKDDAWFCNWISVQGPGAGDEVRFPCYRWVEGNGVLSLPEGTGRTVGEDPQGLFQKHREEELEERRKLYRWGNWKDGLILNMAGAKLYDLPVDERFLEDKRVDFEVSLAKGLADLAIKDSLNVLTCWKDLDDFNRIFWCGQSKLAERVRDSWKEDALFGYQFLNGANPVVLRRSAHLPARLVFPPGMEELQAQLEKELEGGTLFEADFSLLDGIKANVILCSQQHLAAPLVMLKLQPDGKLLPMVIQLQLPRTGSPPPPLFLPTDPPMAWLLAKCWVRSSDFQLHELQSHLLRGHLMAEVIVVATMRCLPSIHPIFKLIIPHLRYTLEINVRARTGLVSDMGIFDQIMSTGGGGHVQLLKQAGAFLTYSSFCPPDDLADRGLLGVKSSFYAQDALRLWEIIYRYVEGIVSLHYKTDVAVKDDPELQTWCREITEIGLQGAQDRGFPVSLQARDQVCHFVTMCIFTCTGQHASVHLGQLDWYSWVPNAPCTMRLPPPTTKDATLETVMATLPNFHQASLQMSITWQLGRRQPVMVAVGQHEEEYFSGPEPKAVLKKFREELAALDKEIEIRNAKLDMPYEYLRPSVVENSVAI
Outline: (§2)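 PMNL isolated from heparinized blood of fasted healthy donors by dextran sedimentation and Nycoprep centrifugation, with hypotonic lysis of erythrocytes. Cells at 5 × 10⁶ in 1 ml PBS pH 7.4 with 1 mg/ml glucose and 1 mM CaCl₂, preincubated 15 min at 37 °C with compound or 0.1% DMSO vehicle, then stimulated 10 min at 37 °C. 12-HETE or 15-HETE formation measured.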

[3] = molecular target: T3, Polyunsaturated fatty acid 5-lipoxygenase (Homo sapiens) (UniProt P09917); test: Inhibition of 5-LOX in A23187-stimulated human blood PMNL assessed as remaining activity by measuring lipoxygenase products formation at 10 uM in presence of arachidonic acid pre-incubated for 15 mins followed by stimulation with A23187 for 10 mins by RP-HPLC based cell based assay; outline: as §1
T3 sequence (whole entry): T1 sequence (P09917 whole entry)

[4] = molecular target: T4, Polyunsaturated fatty acid lipoxygenase ALOX12 (Homo sapiens) (UniProt P18054); test: Inhibition of 12-LOX in human blood PMNL assessed as remaining activity by measuring 12-HETE synthesis at 10 uM; outline: as §2
T4 sequence (whole entry): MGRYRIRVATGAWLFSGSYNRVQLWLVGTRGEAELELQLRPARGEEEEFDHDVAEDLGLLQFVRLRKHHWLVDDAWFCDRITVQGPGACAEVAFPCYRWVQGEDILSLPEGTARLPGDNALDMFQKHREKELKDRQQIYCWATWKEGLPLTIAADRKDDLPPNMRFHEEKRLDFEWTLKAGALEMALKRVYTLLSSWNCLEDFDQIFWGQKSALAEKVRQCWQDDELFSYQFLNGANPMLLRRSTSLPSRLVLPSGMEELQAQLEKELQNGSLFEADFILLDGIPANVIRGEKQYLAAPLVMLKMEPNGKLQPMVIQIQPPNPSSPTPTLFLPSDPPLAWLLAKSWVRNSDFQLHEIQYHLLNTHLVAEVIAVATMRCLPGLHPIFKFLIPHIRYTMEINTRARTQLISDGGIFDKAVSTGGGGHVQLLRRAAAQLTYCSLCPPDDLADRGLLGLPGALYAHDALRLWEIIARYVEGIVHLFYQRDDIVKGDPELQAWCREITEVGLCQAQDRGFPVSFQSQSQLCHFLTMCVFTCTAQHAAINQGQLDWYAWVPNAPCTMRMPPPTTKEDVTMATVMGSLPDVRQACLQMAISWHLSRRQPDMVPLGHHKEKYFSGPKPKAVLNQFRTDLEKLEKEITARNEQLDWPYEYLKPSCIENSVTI

[5] = molecular target: T3, Polyunsaturated fatty acid 5-lipoxygenase (Homo sapiens); test: Inhibition of 5-LOX in A23187-stimulated human blood PMNL assessed as remaining activity by measuring lipoxygenase products formation at 10 uM pre-incubated for 15 mins followed by stimulation with A23187 for 10 mins by RP-HPLC based cell based assay; outline: as §1
[6] = molecular target: T1, Polyunsaturated fatty acid 5-lipoxygenase; test: Inhibition of human recombinant 5-LOX expressed in Escherichia coli BL21 incubated for 10 mins in presence of arachidonic acid by RP-HPLC based cell-free assay
Outline: (§3)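 Recombinant human 5-LO, semi-purified from a 40,000 × g lysate supernatant on ATP-agarose, diluted in ice-cold PBS with 1 mM EDTA and 1 mM ATP. Preincubated 10 min at 4 °C with compound or 0.1% DMSO, warmed 30 s at 37 °C, then started with 2 mM CaCl₂ plus 20 µM AA. Reaction 10 min at 37 °C, stopped with cold methanol, products by RP-HPLC. IC₅₀ from 4–5 concentrations.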

[7] = molecular target: T1, Polyunsaturated fatty acid 5-lipoxygenase; test: Inhibition of 5-LOX in A23187-stimulated human blood PMNL assessed as reduction in lipoxygenase products formation pre-incubated for 15 mins followed by stimulation with A23187 for 10 mins by RP-HPLC based cell based assay; outline: as §1
Homo sapiens [8] = species: Homo sapiens; test: Selectivity index, ratio of inhibition for 12-LOX in human blood PMNL to IC50 for 5-LOX in human blood PMNL
Homo sapiens [9] = species: Homo sapiens; test: Selectivity index, ratio of inhibition for […] in human blood PMNL to IC50 for 5-LOX in human blood PMNL
[10] = molecular target: T3, Polyunsaturated fatty acid 5-lipoxygenase (Homo sapiens); test: Inhibition of human recombinant 5-LOX expressed in Escherichia coli BL21 assessed as remaining activity at 10 uM incubated for 10 mins in presence of arachidonic acid by RP-HPLC based cell-free assay; outline: as §3
[11] = molecular target: T1, Polyunsaturated fatty acid 5-lipoxygenase; test: Inhibition of human 5-LOX by cell free assay
[12] = molecular target: T3, Polyunsaturated fatty acid 5-lipoxygenase (Homo sapiens); test: Potency index, ratio of IC50 for human 5-LOX by intact cell based assay to IC50 for human 5-LOX by cell free assay
[13] = molecular target: T1, Polyunsaturated fatty acid 5-lipoxygenase; test: Inhibition of human 5-LOX by intact cell based assay

| SMILES | IC50 [1] [nM] | Activity [2] [%] | Activity [3] [%] | Activity [4] [%] | Activity [5] [%] | IC50 [6] [nM] | IC50 [7] [nM] | Selectivity Index (Homo sapiens [8]) | Selectivity Index (Homo sapiens [9]) | Activity [10] [%] | IC50 [11] [nM] | Ratio IC50 [12] | IC50 [13] [nM] |
| --- | --- | --- | --- | --- | --- | --- | --- | --- | --- | --- | --- | --- | --- |
| CC(C)=CCC/C(C)=C/CC/C(C)=C/CC1=C(O)C(=O)C=C(O)C1=O | > 10000 | 95.2 | 66.6 | 78.3 | 85.8 | 2500 | > 10000 | – | – | – | – | – | – |
| CCCCCCCCCCCCCCCCC1=C(O)C(=O)C=C(O)C1=O | > 10000 | 105 | 80.5 | 117 | 88 | 190 | > 10000 | – | – | – | – | – | – |
| CCCCCCCCCCC1=C(OC)C(OC)=CC(=O)C1=O | 70 | 148 | – | 133 | – | 130 | 40 | > 66 | > 66 | – | – | – | – |
| CCCCC1=C(O)C(=O)C=C(O)C1=O | > 10000 | 82.3 | 92.8 | 93.3 | 93.5 | > 10000 | > 10000 | – | – | 65.4 | – | – | – |
| CCCCCCCCCCCCCCCC1=C(OC)C(OC)=CC(=O)C1=O | > 10000 | 115 | 66.8 | 88.9 | 57.6 | 620 | > 10000 | – | – | – | – | – | – |
| CCCCCCCCCCCC1=C(O)C(=O)C=C(O)C1=O [EMBELIN] | 3500 | 91.5 | – | 74.9 | – | 60 | 1700 | – | – | – | 60 | 13 | 800 |
| CCCCCCCCCCCCCCCCC1=C(OC)C(=O)C=C(OC)C1=O | 3500 | 97.8 | – | 121 | 80.1 | 1600 | > 10000 | – | – | – | – | – | – |
| CCCCCCCCC1=C(O)C(=O)C=C(OC)C1=O | > 10000 | 105 | 72.9 | 86.8 | 73.5 | 3000 | > 10000 | – | – | – | – | – | – |
| CCCCCCCCCCCCCCCCC1=C(O)C(=O)C=C(OC)C1=O | 1100 | 119 | – | 138 | – | > 10000 | 1000 | – | – | 60.1 | – | – | – |
| CCCCC1=C(OC)C(OC)=CC(=O)C1=O | 5100 | 129 | – | 85.8 | – | > 10000 | 2200 | – | – | 82.9 | – | – | – |
